In publication PMC9796681 (British Journal of Clinical Pharmacology, 2022):
Where “and” joins values, the source holds several entries; their conditions need not be identical. Identical values can stand only once. Entries after “also recorded” stand apart in the source; their conditions may differ. Like-named read-outs stand apart in the source and are kept apart here. Each block holds one compound with its values, some of them ahead of it.

Legend:
[1] = cited from earlier work
[2] = one-compartment model; cited from earlier work
[3] = Population pharmacokinetic analysis; type: in vivo, human
Outline: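 Healthy young subjects: single 80 mg dose, fasting, sampled predose to 102 h. Gout patients: 40-160 mg/day at steady state (≥7 days after dose change), up to four samples at 1–24 h post-dose. Plasma assayed by HPLC-fluorescence, LLQ 0.005 µg mL-1. Two-compartment model, first-order elimination; power covariate model normalised to median; shared random effect on availability (FVAR); food tested on ka and F.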

[4] = two-compartment model; gouty; cited from earlier work
[5] = single dose 80 mg, healthy subjects

Compound: Cc1nc(-c2ccc(OCC(C)C)c(C#N)c2)sc1C(=O)O[C@@H]1O[C@H](C(=O)O)[C@@H](O)[C@H](O)[C@H]1O [Febuxostat glucuronide]
proportion of the febuxostat dose as glucuronide, excreted by the kidneys ([1]; published data): about 40%

BSV-CL/F, between-subject variability (coefficient of variation) ([3]; final model): 13.6% and 13.6 (37.4) %
BSV-FVAR, common variability on oral availability ([3]; final model): 27.7 (21.2) %
BSV-Vc/F, between-subject variability (coefficient of variation) ([3]; final model): 22% and 22.0 (35.4) %
BSV-Vp/F, between-subject variability (coefficient of variation) ([3]; final model): 19.5% and 19.5 (58.2) %
Covariate BMI (ϴ 7), power exponent on Vc/F ([3]; final model, body mass index, median 30.6 kg m^−2): 0.996
Covariate food on ka ([3]; final model, fed status): −0.869
Covariate food on oral availability ([3]; final model, fed status): −0.667
reduction of absorption rate constant ka by food ([3]; final model, fed versus fasted): 87%
reduction of oral availability (relative bioavailability) by food ([3]; final model, fed versus fasted): 67%
RUV-CV%, residual unexplained variability ([3]; final model, proportional residual error): 39.9 (10.1) %
absorption rate constant ka (ϴ 5), population mean ([3]; final two-compartment model): 3.6 h⁻¹ and 3.62 h⁻¹
apparent peripheral volume of distribution Vp/F (ϴ 4), population mean ([3]; final two-compartment model): 19.4 L
intercompartmental clearance Q (ϴ 3), population mean ([3]; final two-compartment model): 1.25 L/h
Vd/F ([3]; human, plasma, oral): 32.8 L
Compound: Cc1nc(-c2ccc(OCC(C)C)c(C#N)c2)sc1C(=O)O [febuxostat]
ka, absorption rate constant [2]: 2.52 h⁻¹
effect of mild and moderate hepatic impairment on the pharmacokinetics ([1]; Child-Pugh class A and B): no effect; also recorded: did not affect
CL/F ([1]; Japanese subjects who had gout or were hyperuricaemic): 9.9 L/h
reduction of apparent clearance by UGT polymorphisms ([1]; UGT six and 28 variants): 22%
ka, value assumed ([1]; assumed by Hirai et al): 2.18 h⁻¹
decline of plasma concentration over the dosage interval ([1]; dosage interval 24 h): up to 100 fold
CL/F ([1]; healthy African Americans): 10.5 L/h
CL/F ([1]; healthy Chinese subjects): 5.3 Lh^−1
effect of food on the extent of absorption (AUC0-48) ([1]; healthy subjects, 48 h): negligible effect; also recorded: reduce the rate but not the extent of absorption
cleared by phase I metabolism (oxidation) ([1]; healthy subjects): ~ 35%
cleared by phase II metabolism (glucuronidation) ([1]; healthy subjects): ~ 40%
febuxostat eliminated from plasma in the first 9 h post-dose ([1]; healthy subjects): 81%
reduction in AUC0-24 with food ([1]; healthy subjects): 20%
reduction in C max with food ([1]; healthy subjects): 50%
mean initial half-life [1, 5]: 2 h
mean terminal half-life [1, 5]: 14 h
Residual CV [4]: 71%
Vc/F, final estimate [4]: 32.2 L
Vp/F, final estimate [4]: 22.2 L
ka, absorption rate constant [4]: 13 h⁻¹
